Measurements from different studies.
Protocols differ between the studies behind these lines.
Target: Platelet-derived growth factor receptor beta (PDGFRB, Homo sapiens, UniProt P09619)

SMILES | effect on | technique | concentration | remaining binding [%]
CC(=O)Nc1c(C(C)=O)c(=O)n(C)c2nc(-c3ccc(Cl)cc3Cl)c(-c3ccc(Cl)cc3)cc12 | cell-free assay | competition with immobilised ligand | 1 µM | 100
CN(CCCC(F)(F)F)c1nccc(-c2cnn3ncccc23)n1 | binding |  | 1 µM | 95
Cc1cnc(Nc2ccc(C(=O)N3CCC(N4CCCC4)CC3)cc2)nc1-c1cc2ccccc2s1 | binding | competition with immobilised ligand | 1 µM | 0.4
O=C(Nc1c[nH]nc1C(=O)NC1CCNCC1)c1cc(F)cc(F)c1 | binding | competition with immobilised ligand | 1 µM | 100
CN(C)c1nccc(-c2cnc3ncccn23)n1 | binding |  | 1 µM | 90
COC(=O)Nc1nc2ccc(C(=O)c3ccccc3)cc2[nH]1 | cell-free assay | competition with immobilised ligand | 10 µM | 3.2
CCOCCn1cc(C(=O)Nc2ccc(-n3nc(-c4cccnc4)cc3C(F)(F)F)cn2)ccc1=O | cell-free assay | competition with immobilised ligand | 1 µM | 88
N[C@H]1CCN(c2nccc(-c3cnn4ncccc34)n2)C1 | binding |  | 1 µM | 93
COc1ncc2cc3ccccc3nc2c1C#N | cell-free assay | competition with immobilised ligand | 5 µM | 97
O=C(NCCCN1CCOCC1)c1ccc(Nc2nccc(-c3cc4ccccc4s3)n2)cc1 | binding | competition with immobilised ligand | 1 µM | 13
c1cncc(-c2cccc(Nc3nccc(NC4CCCCC4)n3)c2)c1 | binding | competition with immobilised ligand | 10 µM | 0
C[C@@H]1CN(c2ccc3ncc(-c4ccc5[nH]nc(C6CC6)c5c4)n3n2)C[C@H](C)O1 | binding | competition with immobilised ligand | 50 nM | 87
C[C@@H](c1ccc(-n2cnc3c(N)ncnc32)cc1)N1CCc2nn(C)c(Cc3ccccc3)c2C1=O | binding | competition with immobilised ligand | 0.1 µM | 17
CC(C)(C)c1ccc(-c2nc(CBr)nn2-c2cccc(O)c2)cc1 | cell-free assay | competition with immobilised ligand | 10 µM | 86
O=C(c1ccc(Nc2ncc(Cl)c(-c3cc4ccccc4s3)n2)cc1)N1CCC(N2CCCC2)CC1 | binding | competition with immobilised ligand | 1 µM | 1.9
COCCOc1nc(-c2ccc(Cl)nc2)nc2c1CN(C(=O)c1ncn3ccccc13)CC2 | cell-free assay | competition with immobilised ligand | 0.1 µM | 100
COc1ccnn2ncc(-c3ccnc(N(C)C)n3)c12 | binding |  | 1 µM | 100
CC(=O)C1=C(C)N(c2cccc(C(F)(F)F)c2)C(=O)N[C@@H]1c1ccc(C#N)nc1 | cell-free assay | competition with immobilised ligand | 1 µM | 94
COc1cnc(Nc2cccc(S(N)(=O)=O)c2)nc1N1CCN(c2ccccc2)CC1 | binding | competition with immobilised ligand | 1 µM | 87
Cc1cc(-n2nc(Cc3cc(F)cc(C(F)(F)F)c3)nc2C)ccc1C(N)=O | cell-free assay | competition with immobilised ligand | 1 µM | 98
Nc1ncc2c(n1)-c1c([nH]c3ccc(C#CC4CC4)cc13)CCCC2 | binding | competition with immobilised ligand | 1 µM | 100
C[C@@H]1CN(c2cc(-c3n[nH]c4ccc(OC5(C)CC5)cc34)ncn2)C[C@H](C)O1 | cell-free assay | competition with immobilised ligand | 0.1 µM | 73
Cc1cnn2ncc(-c3ccnc(N(C)C)n3)c2c1 | binding |  | 1 µM | 100
CS(=O)(=O)NCC[C@H](NC(=O)c1cncc2c1cnn2-c1ccc(F)cc1)c1ccnc(S(C)(=O)=O)c1 | cell-free assay | competition with immobilised ligand | 1 µM | 100
CN(c1nccc(-c2cnn3ncccc23)n1)C1CC1 | binding |  | 1 µM | 98
